Assay results taken from ChEMBL document CHEMBL5058577, “EUbOPEN Chemogenomics Library 2 (Multiplex)” (2022).

System: U2OS
Experiment: Multiplex assay against U2OS
Format: toxicity, cell-based
Conditions: human
Outline: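 With compound added, live cells were imaged on a CQ1 microscope at 37°C and 5% CO2; staining with Hoechst33342, BioTracker Green Microtubule Cytoskeleton Dye, MitoTracker Red and Annexin V Alexa Fluor 680 had been done at seeding. The CellPathfinder machine-learning gating scheme split cells into Hoechst high-intensity objects or normal cells, normal cells into healthy, pyknosed or fragmented nuclei, and pyknosed cells into mitotic or apoptotic. The tubulin, mitochondrial-mass and membrane-permeability phenotypes are per cents of healthy-nucleus cells.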

[1] = 12 h, 1 µM, compound concentration 1 uM, replicate 1
[2] = 12 h, 1 µM, compound concentration 1 uM, replicate 2
[3] = 12 h, 10 µM, compound concentration 10 uM, replicate 1
[4] = 12 h, 10 µM, compound concentration 10 uM, replicate 2
[5] = 24 h, 1 µM, compound concentration 1 uM, replicate 1
[6] = 24 h, 1 µM, compound concentration 1 uM, replicate 2
[7] = 24 h, 10 µM, compound concentration 10 uM, replicate 1
[8] = 24 h, 10 µM, compound concentration 10 uM, replicate 2
[9] = 48 h, 1 µM, compound concentration 1 uM, replicate 1
[10] = 48 h, 1 µM, compound concentration 1 uM, replicate 2
[11] = 48 h, 10 µM, compound concentration 10 uM, replicate 1
[12] = 48 h, 10 µM, compound concentration 10 uM, replicate 2

## CN1CCN(c2ccc(Nc3c4ccccc4nc4ccccc34)cc2)CC1.Cl.Cl.O
[1]
  Population Apoptotic (%): 100%
  Population Fragmented Nuclei (%): 25%
  Population Healthy Nuclei (%): 65%
  Population Hoechst High Intensity Objects (%): 0%
  Population Membrane Permeable-Phenotype (%): 19%
  Population Mitochondria Different-Phenotype (%): 7%
  Population Mitotic Cells (%): 0%
  Population Normal (%): 99%
  Population Pyknosed Nuclei (%): 8%
  Population Tubulin-Different-Phenotype (%): 17%
  Total Cell Count: 193
[2]
  Population Apoptotic (%): 87%
  Population Fragmented Nuclei (%): 23%
  Population Healthy Nuclei (%): 69%
  Population Membrane Permeable-Phenotype (%): 14%
  Population Mitochondria Different-Phenotype (%): 13%
  Population Mitotic Cells (%): 12%
  Population Normal (%): 100%
  Population Pyknosed Nuclei (%): 7%
  Population Tubulin-Different-Phenotype (%): 13%
  Total Cell Count: 107
[3]
  Population Apoptotic (%): 93%
  Population Fragmented Nuclei (%): 54%
  Population Healthy Nuclei (%): 38%
  Population Hoechst High Intensity Objects (%): 0%
  Population Membrane Permeable-Phenotype (%): 65%
  Population Mitochondria Different-Phenotype (%): 95%
  Population Mitotic Cells (%): 6%
  Population Normal (%): 99%
  Population Pyknosed Nuclei (%): 7%
  Population Tubulin-Different-Phenotype (%): 82%
  Total Cell Count: 213
[4]
  Population Apoptotic (%): 100%
  Population Fragmented Nuclei (%): 62%
  Population Healthy Nuclei (%): 31%
  Population Hoechst High Intensity Objects (%): 2%
  Population Membrane Permeable-Phenotype (%): 70%
  Population Mitochondria Different-Phenotype (%): 100%
  Population Mitotic Cells (%): 0%
  Population Normal (%): 97%
  Population Pyknosed Nuclei (%): 6%
  Population Tubulin-Different-Phenotype (%): 85%
  Total Cell Count: 132
[5]
  Population Apoptotic (%): 92%
  Population Fragmented Nuclei (%): 28%
  Population Healthy Nuclei (%): 64%
  Population Hoechst High Intensity Objects (%): 1%
  Population Membrane Permeable-Phenotype (%): 10%
  Population Mitochondria Different-Phenotype (%): 6%
  Population Mitotic Cells (%): 7%
  Population Normal (%): 98%
  Population Pyknosed Nuclei (%): 6%
  Population Tubulin-Different-Phenotype (%): 7%
  Total Cell Count: 200
[6]
  Population Apoptotic (%): 100%
  Population Fragmented Nuclei (%): 29%
  Population Healthy Nuclei (%): 60%
  Population Hoechst High Intensity Objects (%): 4%
  Population Membrane Permeable-Phenotype (%): 5%
  Population Mitochondria Different-Phenotype (%): 12%
  Population Mitotic Cells (%): 0%
  Population Normal (%): 95%
  Population Pyknosed Nuclei (%): 10%
  Population Tubulin-Different-Phenotype (%): 6%
  Total Cell Count: 124
[7]
  Population Apoptotic (%): 100%
  Population Fragmented Nuclei (%): 46%
  Population Healthy Nuclei (%): 42%
  Population Hoechst High Intensity Objects (%): 4%
  Population Membrane Permeable-Phenotype (%): 85%
  Population Mitochondria Different-Phenotype (%): 96%
  Population Mitotic Cells (%): 0%
  Population Normal (%): 95%
  Population Pyknosed Nuclei (%): 11%
  Population Tubulin-Different-Phenotype (%): 90%
  Total Cell Count: 205
[8]
  Population Apoptotic (%): 90%
  Population Fragmented Nuclei (%): 69%
  Population Healthy Nuclei (%): 23%
  Population Hoechst High Intensity Objects (%): 10%
  Population Membrane Permeable-Phenotype (%): 96%
  Population Mitochondria Different-Phenotype (%): 100%
  Population Mitotic Cells (%): 10%
  Population Normal (%): 89%
  Population Pyknosed Nuclei (%): 7%
  Population Tubulin-Different-Phenotype (%): 100%
  Total Cell Count: 148
[9]
  Population Apoptotic (%): 87%
  Population Fragmented Nuclei (%): 36%
  Population Healthy Nuclei (%): 52%
  Population Hoechst High Intensity Objects (%): 4%
  Population Membrane Permeable-Phenotype (%): 6%
  Population Mitochondria Different-Phenotype (%): 4%
  Population Mitotic Cells (%): 12%
  Population Normal (%): 95%
  Population Pyknosed Nuclei (%): 10%
  Population Tubulin-Different-Phenotype (%): 3%
  Total Cell Count: 231
[10]
  Population Apoptotic (%): 100%
  Population Fragmented Nuclei (%): 40%
  Population Healthy Nuclei (%): 47%
  Population Hoechst High Intensity Objects (%): 5%
  Population Membrane Permeable-Phenotype (%): 19%
  Population Mitochondria Different-Phenotype (%): 7%
  Population Mitotic Cells (%): 0%
  Population Normal (%): 94%
  Population Pyknosed Nuclei (%): 12%
  Population Tubulin-Different-Phenotype (%): 9%
  Total Cell Count: 147
[11]
  Population Apoptotic (%): 96%
  Population Fragmented Nuclei (%): 53%
  Population Healthy Nuclei (%): 30%
  Population Hoechst High Intensity Objects (%): 18%
  Population Membrane Permeable-Phenotype (%): 91%
  Population Mitochondria Different-Phenotype (%): 90%
  Population Mitotic Cells (%): 3%
  Population Normal (%): 81%
  Population Pyknosed Nuclei (%): 15%
  Population Tubulin-Different-Phenotype (%): 93%
  Total Cell Count: 243
[12]
  Population Apoptotic (%): 100%
  Population Fragmented Nuclei (%): 76%
  Population Healthy Nuclei (%): 19%
  Population Hoechst High Intensity Objects (%): 15%
  Population Membrane Permeable-Phenotype (%): 100%
  Population Mitochondria Different-Phenotype (%): 96%
  Population Mitotic Cells (%): 0%
  Population Normal (%): 84%
  Population Pyknosed Nuclei (%): 4%
  Population Tubulin-Different-Phenotype (%): 100%
  Total Cell Count: 173
